Measured values published in paper PMC11528686 (Insect biochemistry and molecular biology, 2022).

Experiments:
PGRP12e = experiment: SPR on a Biacore T200; assay type: binding; details: read-out: Kd (μM), values without parentheses
Outline: (§1)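 Association and dissociation were run on a Biacore T200 with amine-coupled protein. DAP- or Lys-muramyl pentapeptide, stored at −20 °C, was flowed in HBS-EP (10 mM HEPES, 150 mM NaCl, 3 mM EDTA, 0.005% polysorbate 20) at 30 μl/min and 25 °C. Multi-concentration curves were globally fitted to 1:1 and two-state models, and Kd came from the fit with lower χ2.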

PGRP3s [1] = experiment: SPR on a Biacore T200; assay type: binding; details: read-out: Kd (μM), values without parentheses
Outline: as §1

PGRP13f = experiment: SPR on a Biacore T200; assay type: binding; details: read-out: Kd (μM), values without parentheses
Outline: as §1

PGRP4 = experiment: SPR on a Biacore T200; assay type: binding; details: read-out: Kd (μM), values without parentheses
Outline: as §1

PGRP1 [2] = target: T1, PGRP1 (Manduca sexta, UniProt Q86RS6); experiment: SPR on a Biacore T100; assay type: binding; details: read-out: Kd (μM), values in parentheses; cited from earlier work
T1 sequence (Q86RS6 20-191): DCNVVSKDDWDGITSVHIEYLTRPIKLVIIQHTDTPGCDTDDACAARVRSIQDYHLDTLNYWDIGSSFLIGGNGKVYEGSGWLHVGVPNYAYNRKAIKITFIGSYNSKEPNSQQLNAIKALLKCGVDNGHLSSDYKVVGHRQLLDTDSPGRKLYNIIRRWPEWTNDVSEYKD

PGRP5 = experiment: SPR on a Biacore T200; assay type: binding; details: read-out: Kd (μM), values without parentheses
Outline: as §1

PGRP3s [3] = experiment: SPR on a Biacore T100; assay type: binding; details: read-out: Kd (μM), values in parentheses
Outline: (§2)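 On a Biacore T100, protein was amine-coupled and DAP- or Lys-muramyl pentapeptide, freshly prepared, was flowed in HBS-EP (10 mM HEPES, 150 mM NaCl, 3 mM EDTA, 0.005% polysorbate 20) at 30 μl/min and 25 °C. Curves at several analyte concentrations were globally fitted to 1:1 and two-state models, and the fit with lower χ2 gave Kd.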

PGRP1 [4] = target: T1, PGRP1; experiment: SPR on a Biacore T200; assay type: binding; details: read-out: Kd (μM), values without parentheses
Outline: as §1

PGRP2 = target: T2, PGRP2 (Manduca sexta, UniProt D1KRK9); experiment: SPR on a Biacore T100; assay type: binding; details: read-out: Kd (μM), values in parentheses
T2 sequence (D1KRK9 19-196): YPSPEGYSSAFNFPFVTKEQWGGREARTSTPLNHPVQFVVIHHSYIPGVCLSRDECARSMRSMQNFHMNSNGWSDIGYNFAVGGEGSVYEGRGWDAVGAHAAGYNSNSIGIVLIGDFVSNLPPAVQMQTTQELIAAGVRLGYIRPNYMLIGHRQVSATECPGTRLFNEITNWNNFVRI
Outline: as §2

PGRP3f = experiment: SPR on a Biacore T200; assay type: binding; details: read-out: Kd (μM), values without parentheses
Outline: as §1

[5] = test system: proPO activation in cell-free hemolymph from naïve larvae; experiment: Elicitor-independent proPO activation in plasma from naïve larvae; assay type: biochemical, Manduca sexta; details: at 40 ng/μl protein, 60 min, room temperature, no bacterial elicitor
Outline: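 Naïve larval plasma (day 2, 5th instar; hemocytes removed by 5000 × g, 5 min; stored −80 °C, used within a month) was diluted ten-fold in 20 mM Tris-HCl pH 8.0, 1 mM CaCl2, 0.001% Tween-20. Plasma (5 μl) was mixed with 0–1000 ng protein (final 25 μl) and incubated 60 min. BSA served as negative control. PO was read with dopamine at A470 in kinetic mode; mean ± SD, n = 3.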

Substance | Kd (PGRP12e) [µM] | Kd (PGRP3s [1]) [µM] | Kd (PGRP13f) [µM] | Kd (PGRP4) [µM] | Kd (PGRP1 [2]) [µM] | Kd (PGRP5) [µM] | Kd (PGRP3s [3]) [µM] | Kd (PGRP1 [4]) [µM] | Kd (PGRP2) [µM] | Kd (PGRP3f) [µM] | PO activity [5] [U]
DAP-muramyl pentapeptide (meso-diaminopimelic acid-type peptidoglycan monomer) [DAP-MPP] | 2.64 | 1.75 | 1.8 | 4.06 | 0.57 | 2.01 | 0.42 | 2.01 | 0.49 | 4.7 | 
Lys-muramyl pentapeptide (Lys-type peptidoglycan monomer) [Lys-MPP] |  | 23.8 | 8.77 | 79.8 | 45.6 | 37.8 | 64 | 38 | > 100 | 29.2 | 
bovine serum albumin [BSA] |  |  |  |  |  |  |  |  |  |  | 0.1
